ChEMBL document CHEMBL4196161, “Lead Optimization of 5-Aryl Benzimidazolone- and Oxindole-Based AMPA Receptor Modulators Selective for TARP γ-8” (ACS Med Chem Lett, 2018)
Converted amounts (≈) assume the structure as drawn.

Experiments:
[1] = test system: Rattus norvegicus; experiment: Hepatotoxicity in Sprague-Dawley rat assessed as necrosis at 20 to 60 mg/kg, po measured after 14 days by histological analysis; assay type: toxicity, organism-based; conditions: in vivo, 336 h
Summary of the method: (§1)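 Repeat-dose toleration study in rats over 14 days at 20 and 60 mg/kg/day; CNS observations recorded and liver assessed by histological analysis.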

[2] = Oral bioavailability in Sprague-Dawley rat at 5 mg/kg administered as single dose by LC-MS/MS analysis; assay type: ADME, organism-based; conditions: in vivo
Summary of the method: (§2)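 Sprague–Dawley rats (n = 3/group) given compound as a solution in 20% HP-β-CD, 1 mg/kg i.v. and 5 mg/kg p.o.; plasma pharmacokinetics derived from these arms.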

[3] = test system: Rattus norvegicus; experiment: Ex vivo receptor occupancy at GluA/TARPgamma8 Sprague-Dawley rat assessed as plasma concentration causing 50% reduction in [3H]JNJ-56022486 receptor labeling in hippocampus po measured after 10 mins by autoradiography
[4] = Protein binding in human plasma assessed as unbound fraction at 1 uM measured after 6 hrs by equilibrium dialysis method; assay type: ADME, cell-free
Summary of the method: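 Human or rat plasma protein binding at 1 μM compound, expressed as fraction unbound (fub).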

[5] = test system: Rattus norvegicus; experiment: Toxicity in po dosed Sprague-Dawley rat assessed as effect on central nervous system functions measured after 14 days; assay type: organism-based; conditions: in vivo, 336 h; summary of the method: as §1
[6] = Thermodynamic solubility of the compound in fasted state simulated intestinal fluid at pH 6.5 incubated under stirred condition for 3 days; conditions: read-out: Therm_solubility
[7] = Half life in Sprague-Dawley rat at 1 mg/kg, iv administered as single dose by LC-MS/MS analysis; assay type: ADME, organism-based; conditions: in vivo
Summary of the method: (§3)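 Single 1 mg/kg i.v. dose as a solution to Sprague–Dawley rats (n = 3/group); vehicle 20% HP-β-CD in one study series, 1:1 PEG400/H2O in the other; plasma PK parameters derived.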

[8] = Thermodynamic solubility of the compound in simulated gastric fluid at pH 1.6 incubated under stirred condition for 3 days; assay type: physicochemical; conditions: read-out: Therm_solubility
Summary of the method: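 Thermodynamic solubility (μM) determined in simulated gastric fluid at pH 1.6 and in fasted state simulated intestinal fluid at pH 6.5.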

[9] = Ratio of unbound brain to plasma concentration in Sprague-Dawley rat at 1 mg/kg, iv or 5 mg/kg, po administered as single dose by LC-MS/MS analysis; assay type: ADME, organism-based; conditions: brain and plasma, read-out: K(p,uu,brain)
[10] = test system: Rattus norvegicus; experiment: Ex vivo receptor occupancy at GluA/TARPgamma8 in po dosed Sprague-Dawley rat assessed as reduction in [3H]JNJ-56022486 receptor labeling in hippocampus measured within 10 mins by autoradiography; assay type: functional
[11] = Volume of distribution at steady state in Sprague-Dawley rat at 1 mg/kg, iv or 5 mg/kg, po administered as single dose by LC-MS/MS analysis; assay type: ADME, organism-based; conditions: in vivo, read-out: Vdss; summary of the method: as §3
[12] = Clearance in Sprague-Dawley rat at 1 mg/kg, iv administered as single dose by LC-MS/MS analysis; assay type: ADME, organism-based; conditions: in vivo; summary of the method: as §3
[13] = Cmax in Sprague-Dawley rat at 5 mg/kg, po administered as single dose by LC-MS/MS analysis; assay type: ADME, organism-based; set-up: dose 5 mg/kg, route oral; conditions: in vivo; summary of the method: as §2
[14] = test system: Rattus norvegicus; experiment: Ex vivo receptor occupancy at GluA/TARPgamma8 in po dosed Sprague-Dawley rat assessed as brain concentration causing 50% reduction in [3H]JNJ-56022486 receptor labeling in hippocampus at Tmax by autoradiography; assay type: functional, organism-based
Summary of the method: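 Oral dose–response in Sprague–Dawley rats, n = 3/dose (8 doses in one study; vehicle 0.5% HPMC or 20% HP-β-CD); hippocampal occupancy measured at Tmax by ex vivo autoradiography using [3H]-12; EC50 expressed against plasma (ng/mL) or brain (ng/g) exposure, ED50 against dose.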

[15] = Apparent permeability across apical to basolateral side in MDCK-MDR1 cells at 5 uM measured after 60 mins by LC-MS/MS analysis; assay type: ADME, cell-based, Canis lupus familiaris; conditions: dog
Summary of the method: (§4)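 Bidirectional apparent permeability measured in Madin–Darby canine kidney cells transfected with the MDR1 (P-gp) gene; Papp reported in ×10–6 cm/s.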

[16] = Apparent permeability across basolateral to apical side in MDCK-MDR1 cells at 5 uM measured after 60 mins by LC-MS/MS analysis; assay type: ADME, cell-based, Canis lupus familiaris; conditions: dog; summary of the method: as §4

O=c1[nH]c2ccc(-c3c(Cl)cccc3OC(F)(F)F)cc2[nH]1
Activity [1]: Toxic
bioavailability [2]: 133%
EC50 [3]: 0.145 µg/mL (≈ 0.441 µM)
fraction unbound at 6 h, 1 µM [4]: 0.3
Activity [5]: Non-Toxic
solubility thermodynamic at 72 h [6]: 74 µM (≈ 24.3 µg/mL)
half-life [7]: 5.8 h
solubility thermodynamic at 72 h [8]: < 4 µM
Kp uu [9]: 0.6
ED50 [10]: 0.5 mg/kg
Vd [11]: 3.3 L/kg
clearance [12]: 6.9 mL/min/kg
Cmax [13]: 1030 ng/mL
EC50 [14]: 545 ng/g
Papp A→B at 1 h, 5 µM [15]: 22 ×10⁻⁶ cm/s
Papp B→A at 1 h, 5 µM [16]: 24 ×10⁻⁶ cm/s
